In brackets after ≈: the same amount, converted by molar mass. Activity calls are given as the source filed them. The rule behind the calls is not given here.
Legend:
[1] = tested on: Streptococcus pneumoniae; assay: Antimicrobial activity against drug-resistant Streptococcus pneumoniae NMU112 infected CBA/J mouse assessed as median survival time at 10 mg/kg, po relative to control; type: functional
Method in brief: (§1)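 Male CBA/J mice, 3-4 weeks old, 28-30 g. Macrolide given by oral gavage in saline for 3 days; RXM, ERY and CLR twice daily at 12-h intervals, AZM once daily. Saline controls. 24 h after the last dose, mice were infected intratracheally with 5 × 10⁴ CFU NMU112 (erm(B)/mef(A)). Kaplan-Meier survival and median survival time, log rank test; 10 mice per group per experiment.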

[2] = tested on: Streptococcus pneumoniae; assay: Antimicrobial activity against drug-resistant Streptococcus pneumoniae NMU112 infected CBA/J mouse assessed as median survival time at 5 mg/kg, po relative to control; type: functional; method in brief: as §1
[3] = tested on: Streptococcus pneumoniae; assay: Antimicrobial activity against drug-resistant Streptococcus pneumoniae NMU112 infected CBA/J mouse assessed as animal survival at 1.25 mg/kg, po; type: functional, organism-based; set-up: dose 1.25 mg/kg; method in brief: as §1
[4] = tested on: Streptococcus pneumoniae; assay: Antimicrobial activity against drug-resistant Streptococcus pneumoniae NMU112 infected CBA/J mouse assessed as median survival time at 7.5 mg/kg, po relative to control; type: functional; method in brief: as §1
[5] = tested on: Plasma; assay: Drug level in Streptococcus pneumoniae NMU112 infected CBA/J mouse plasma at 5 mg/kg/day, po after 24 hrs; type: ADME, organism-based; set-up: route oral; conditions: in vivo
Method in brief: (§2)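 Oral gavage at 5 mg/kg/day (0.075 mg twice daily, six doses). Plasma and PBS lung homogenates were taken 24, 48 and 72 h after the last dose. Assayed by HPLC-electrochemical detection with an erythromycin internal standard; linear ranges 0.15–10.5 (plasma) and 0.4–11.8 μg/ml (lung). Five mice per time point; mean ± SD.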

[6] = tested on: Lung; assay: Drug level in Streptococcus pneumoniae NMU112 infected CBA/J mouse lung tissue at 5 mg/kg/day, po after 48 hrs; type: ADME, organism-based; set-up: route oral; conditions: in vivo; method in brief: as §2
[7] = tested on: Plasma; assay: Drug level in Streptococcus pneumoniae NMU112 infected CBA/J mouse plasma at 5 mg/kg/day, po after 48 hrs; type: ADME, organism-based; set-up: route oral; conditions: in vivo; method in brief: as §2
[8] = tested on: Plasma; assay: Drug level in Streptococcus pneumoniae NMU112 infected CBA/J mouse plasma at 5 mg/kg/day, po after 72 hrs; type: ADME, organism-based; set-up: route oral; conditions: in vivo; method in brief: as §2
[9] = tested on: Lung; assay: Drug level in Streptococcus pneumoniae NMU112 infected CBA/J mouse lung tissue at 5 mg/kg/day, po after 24 hrs; type: ADME, organism-based; set-up: route oral; conditions: in vivo; method in brief: as §2
[10] = tested on: Lung; assay: Drug level in Streptococcus pneumoniae NMU112 infected CBA/J mouse lung tissue at 5 mg/kg/day, po after 72 hrs; type: ADME, organism-based; set-up: route oral; conditions: in vivo; method in brief: as §2
[11] = tested on: Streptococcus pneumoniae; assay: Antimicrobial activity against Streptococcus pneumoniae NMU112 infected in po dosed CBA/J mouse blood assessed as number of colony forming units after 4 days relative to control; type: functional
Method in brief: (§3)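 CBA/J mice (28–30 g) dosed by oral gavage twice daily for 3 days, saline as control. Infected 24 h after the last dose with 5 × 10⁴ CFU via the oropharynx under light ketamine/xylazine anesthesia. Blood, lung homogenate and pooled BALF supernatant were plated on agar with 200 μg/ml ERY and incubated about 24 h at 37°C for CFU. Three mice per group per time point, three experiments.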

[12] = tested on: Streptococcus pneumoniae; assay: Antimicrobial activity against Streptococcus pneumoniae NMU112 infected in po dosed CBA/J mouse blood assessed as number of colony forming units after 5 days relative to control; type: functional; method in brief: as §3
[13] = tested on: Streptococcus pneumoniae; assay: Increase in Streptococcus pneumoniae NMU112 infection-induced reduction in MCP1 level in po dosed CBA/J mouse lung after 12 to 36 hrs by sandwich ELISA relative to control; type: functional, organism-based
Method in brief: (§4)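 Lung homogenate in lysis buffer with protease inhibitors, 30 min on ice, spun 12,000 × g 20 min at 4°C. KC or MCP-1 measured by sandwich ELISA, detection limit 2 pg/ml. Three mice per group per time point after infection with 5 × 10⁴ CFU, each sample in triplicate, two experiments.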

[14] = tested on: Streptococcus pneumoniae; assay: Reduction in Streptococcus pneumoniae NMU112 infection-induced elevation in keratinocyte-derived chemokine level in po dosed CBA/J mouse bronchoalveolar lavage fluid after 8 hrs by sandwich ELISA relative to control; type: functional, organism-based; conditions: Lung
[15] = tested on: Streptococcus pneumoniae; assay: Reduction of pneumococcal surface protein A in Streptococcus pneumoniae NMU112 infected CBA/J mouse lung lysates after 48 hrs by Western blot relative to control; type: functional, organism-based
Method in brief: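 Left-lung Triton X extract (1 mg protein) immunoprecipitated with anti-PspA on protein G beads, then run on SDS-12% PAGE and Western blotted. Densitometry given as % of control. Three mice per group per time point.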

[16] = tested on: Streptococcus pneumoniae; assay: Inhibition of Streptococcus pneumoniae NMU112 induced MMP7 expression level in po dosed CBA/J mouse assessed as decrease in caseinolytic activity after 6 to 48 hrs relative to control; type: functional, organism-based
Method in brief: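 Casein zymography on lung extract (100 μg protein) in 4–16% casein gels. The 19-kDa mature MMP-7 lysis band was scanned by densitometry and expressed as % of infected controls. Five to six mice per time point, three experiments.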

[17] = tested on: Streptococcus pneumoniae; assay: Reduction of pneumolysin production in Streptococcus pneumoniae NMU112 infected CBA/J mouse lung lysates after 48 hrs of infection by Western blot relative to control; type: functional, organism-based
Method in brief: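 Left lungs (n, 3 per group per time point) homogenised in Tris-HCl pH 7.5 with NaCl and Triton X, then centrifuged. Extract (1 mg protein) immunoprecipitated with anti-PLY on protein G beads, run on SDS-12% PAGE and blotted. Band densitometry expressed as % of control mice after oral pretreatment and intratracheal NMU112 infection.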

[18] = species on record: Mus musculus; assay: Reduction of polymorphonuclear leukocytes in UV rays killed Streptococcus pneumoniae NMU112 infected CBA/J mouse bronchoalveolar lavage fluid relative to control; type: functional, organism-based; conditions: Lung
[19] = tested on: Streptococcus pneumoniae; assay: Antimicrobial activity against Streptococcus pneumoniae NMU112 infected in po dosed CBA/J mouse blood assessed as number of colony forming units after 6 days relative to control; type: functional; method in brief: as §3
[20] = tested on: Streptococcus pneumoniae; assay: Antimicrobial activity against Streptococcus pneumoniae NMU112 infected in po dosed CBA/J mouse blood assessed as number of colony forming units after 7 days relative to control; type: functional; method in brief: as §3
[21] = tested on: Streptococcus pneumoniae; assay: Antimicrobial activity against Streptococcus pneumoniae NMU112 infected in po dosed CBA/J mouse lungs assessed as reduction in number of colony forming units after 24 to 48 hr relative to control; type: functional, organism-based; method in brief: as §3
[22] = tested on: Streptococcus pneumoniae; assay: Antimicrobial activity against Streptococcus pneumoniae NMU112 infected in po dosed CBA/J mouse bronchoalveolar lavage fluid assessed as reduction in number of colony forming units after 24 to 48 hrs relative to control; type: functional, organism-based; conditions: Lung; method in brief: as §3
[23] = tested on: Streptococcus pneumoniae; assay: Reduction in Streptococcus pneumoniae NMU112 infection-induced elevation in keratinocyte-derived chemokine level in po dosed CBA/J mouse lung after 12 hrs by sandwich ELISA relative to control; type: functional, organism-based; method in brief: as §4
[24] = species on record: Mus musculus; assay: Reduction of MMP7 expression level in UV rays killed Streptococcus pneumoniae NMU112 infected CBA/J mouse bronchoalveolar lavage fluid relative to control; type: functional, organism-based; conditions: Lung
[25] = tested on: Streptococcus pneumoniae; assay: Inhibition of Streptococcus pneumoniae NMU112 infection-induced polymorphonuclear leukocytes infiltration in CBA/J mouse lung assessed as MPO activity after 12 hrs relative to control; type: functional, organism-based
Method in brief: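 Lungs (n = 4 per group per time point) removed after blood collection, weighed and frozen, then assayed with an MPO kit. Activity given as units per mg protein.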

[26] = tested on: Streptococcus pneumoniae; assay: Antimicrobial activity against Streptococcus pneumoniae NMU605 infected CBA/J mouse assessed as animal survival at => 2.5 mg/kg, po relative to control; type: functional, organism-based; set-up: dose 2.5 mg/kg
[27] = tested on: Streptococcus pneumoniae; assay: Antimicrobial activity against Streptococcus pneumoniae NMUP45 infected CBA/J mouse assessed as animal survival at => 5 mg/kg, po relative to control; type: functional, organism-based; set-up: dose 5 mg/kg
[28] = tested on: Streptococcus pneumoniae; assay: Reduction in Streptococcus pneumoniae NMU112 infection induced elevation in syndecan-1 shedding in po dosed CBA/J mouse bronchoalveolar lavage fluid relative to control; type: functional, organism-based; conditions: Lung
Method in brief: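 Syndecan-1 ectodomains in 100 μl BALF measured by sandwich ELISA: 281-2 capture antibody, biotinylated 281-2 detection, streptavidin-HRP/TMB, read at 450 nm. Range 2.5–245 ng/ml. Three mice per time point, triplicate, three experiments.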

[29] = tested on: Streptococcus pneumoniae; assay: Antimicrobial activity against Streptococcus pneumoniae NMU112; type: functional
Method in brief: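 Broth microdilution MIC per NCCLS in Mueller-Hinton broth with 3% lysed horse blood.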

[30] = tested on: Streptococcus pneumoniae; assay: Antimicrobial activity against Streptococcus pneumoniae NMUP45; type: functional
Method in brief: (§5)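 Broth microdilution MIC (NCCLS method) in Mueller-Hinton broth with 3% lysed horse blood; clinical isolates NMU605 (serotype 3) and NMUP45 (serotype 4).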

[31] = tested on: Streptococcus pneumoniae; assay: Antimicrobial activity against Streptococcus pneumoniae NMU605; type: functional; method in brief: as §5
[32] = tested on: Streptococcus pneumoniae; assay: Reduction of pneumolysin production in Streptococcus pneumoniae NMU112 lysates at 5 ug/mL after 12 hrs by Western blot relative to control; type: functional, organism-based
Method in brief: (§6)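 NMU112 at 5 × 10⁷ CFU/ml in THY cultured with macrolide at 37°C for 12 h, then whole-cell sonicated lysates run on SDS-PAGE and immunoblotted for pneumolysin. Band densitometry as mean % of drug-free culture; two cultures per dose per experiment, three experiments.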

[33] = tested on: Streptococcus pneumoniae; assay: Inhibition of pneumococcal surface protein A production in Streptococcus pneumoniae NMU112 lysates at 5 ug/mL after 12 hrs by Western blot relative to control; type: functional, organism-based
Method in brief: (§7)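 Strain NMU112 (5 × 10⁷ CFU/ml in THY) cultured 12 h at 37°C with drug. Sonicated whole-cell lysates run on SDS-PAGE and Western blotted; bands measured by densitometry as % of drug-free culture. Two cultures per dose, three experiments (n = 5–6).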

[34] = tested on: Streptococcus pneumoniae; assay: Increase in Streptococcus pneumoniae NMU112 infection-induced reduction in MCP1 level in po dosed CBA/J mouse lung by sandwich ELISA relative to control
[35] = tested on: Streptococcus pneumoniae; assay: Antimicrobial activity against drug-resistant Streptococcus pneumoniae NMU112 infected CBA/J mouse assessed as median survival time at 20 mg/kg, po relative to control; type: functional; method in brief: as §1
[36] = tested on: Streptococcus pneumoniae; assay: Antimicrobial activity against Streptococcus pneumoniae NMU112 infected in po dosed CBA/J mouse assessed as delaying in development of bacteremia […]; type: functional, organism-based
[37] = tested on: Streptococcus pneumoniae; assay: Reduction of pneumolysin production in Streptococcus pneumoniae NMU112 lysates at 10 ug/mL after 12 hrs by Western blot relative to control; type: functional, organism-based; method in brief: as §6
[38] = tested on: Streptococcus pneumoniae; assay: Inhibition of pneumococcal surface protein A production in Streptococcus pneumoniae NMU112 lysates at 10 ug/mL after 12 hrs by Western blot relative to control; type: functional, organism-based; method in brief: as §7

Compound: CC[C@H]1OC(=O)[C@H](C)[C@@H](O[C@H]2C[C@@](C)(OC)[C@@H](O)[C@H](C)O2)[C@H](C)[C@@H](O[C@@H]2O[C@H](C)C[C@H](N(C)C)[C@H]2O)[C@](C)(O)C[C@@H](C)/C(=N\OCOCCOC)[C@H](C)[C@@H](O)[C@]1(C)O [ROXITHROMYCIN]
- MST [1]: 6.6 days
- MST [2]: 5.8 days
- Activity [3]: inactive
- MST [4]: 6.3 days
- Concn [5]: 3870 ng/mL
- Concn [6]: 2870 ng/mL
- Concn [7]: 1360 ng/mL
- Concn [8]: 540 ng/mL
- Concn [9]: 5220 ng/mL
- Concn [10]: 650 ng/mL
- log10CFU/ml [11]: 2.14
- log10CFU/ml [12]: 3.68
- Activity [13]: Active
- Activity [14]: Active
- Activity [15]: Active
- Activity [16]: Active
- Activity [17]: Active
- Activity [18]: Active
- log10CFU/ml [19]: 4.27
- log10CFU/ml [20]: >=5.11
- Activity [21]: Active
- Activity [22]: Active
- Activity [23]: Active
- Activity [24]: Active
- Activity [25]: Active
- Activity [26]: Active
- Activity [27]: Active
- Activity [28]: Active
- MIC [29]: ≥ 256 µg/mL
- MIC [30]: 4 µg/mL (≈ 4.78 µM)
- MIC [31]: 0.06 µg/mL (≈ 0.0717 µM)
- Activity [32]: inactive
- Activity [33]: inactive
- Activity [34]: Active

Compound: CC[C@H]1OC(=O)[C@H](C)[C@@H](O[C@H]2C[C@@](C)(OC)[C@@H](O)[C@H](C)O2)[C@H](C)[C@@H](O[C@@H]2O[C@H](C)C[C@H](N(C)C)[C@H]2O)[C@](C)(O)C[C@@H](C)C(=O)[C@H](C)[C@@H](O)[C@]1(C)O [ERYTHROMYCIN]
- MST [1]: 5.27 days
- MST [35]: 6.78 days
- Activity [36]: Active
- MIC [29]: ≥ 256 µg/mL
- MIC [30]: 2 µg/mL (≈ 2.73 µM)
- MIC [31]: 0.03 µg/mL (≈ 0.0409 µM)
- Activity [32]: Active
- Activity [37]: Active
- Activity [38]: Active

— ChEMBL document CHEMBL1145502, “Roxithromycin favorably modifies the initial phase of resistance against infection with macrolide-resistant Streptococcus pneumoniae in a murine pneumonia model” (Antimicrob Agents Chemother, 2007)
